# Columns and labels:
# P388 = experiment: Cytotoxicity against mouse P388 cells after 3 days by MTT assay; type: functional, cell-based; details: P388, 72 h
# How it was run: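 Mouse lymphocytic leukemia cells grown in Fisher's medium with 10% heat-inactivated FCS at 37 °C, 5% CO2. Seeded at 1500 cells/well in 200 µL cultures, then given compounds in 0.5% DMSO at eight concentrations in triplicate for 3 days. MTT added, formazan dissolved in DMSO and read at 540 nm. IC50 is the concentration giving 50% absorbance reduction versus untreated cells. Assays repeated three times.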
# HT-29 = experiment: Cytotoxicity against human HT29 cells after 6 days by MTT assay; type: functional, cell-based; details: HT-29, 144 h
# How it was run: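 Human colon carcinoma cells from ATCC kept in RPMI 1640 with 10% heat-inactivated FCS at 37 °C, 5% CO2. Plated at 1000 cells/well and exposed 6 days to eight concentrations spanning a 128-fold range, in triplicate, in 0.5% DMSO. Then 1 mg/mL MTT added for 5 h at 37 °C, formazan dissolved in DMSO, read at 540 nm. IC50 is 50% absorbance reduction versus untreated cells. Three repeats.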
compound,measurement,setting,value
CC(=O)O[C@@H]1[C@H]2C[C@H](OC(=O)c3ccccc3)[C@]3(COC(=O)CC(C)C)[C@@H](OC(C)=O)[C@@H](OC(=O)c4ccccc4)C[C@@H](C)[C@@]13OC2(C)C,IC50,P388,0.051 µg/mL
same,IC50,HT-29,0.082 µg/mL
CC(=O)O[C@H]1CC[C@@H](C)[C@]23OC(C)(C)[C@H](C[C@H](OC(=O)c4ccccc4)[C@]12COC(=O)c1ccccc1)[C@H]3OC(C)=O,IC50,P388,0.043 µg/mL
same,IC50,HT-29,0.071 µg/mL
CC(=O)O[C@@H]1[C@H]2C[C@H](OC(=O)c3ccccc3)[C@]3(COC(=O)c4ccccc4)[C@@H](OC(C)=O)[C@@H](OC(=O)c4ccccc4)C[C@@H](C)[C@@]13OC2(C)C [FOKIENAGAROFURAN A],IC50,P388,0.032 µg/mL
same,IC50,HT-29,0.054 µg/mL
CC(=O)O[C@H]1[C@@H](OC(=O)c2ccccc2)C[C@@H](C)[C@]23OC(C)(C)[C@H](C[C@H](OC(=O)c4ccccc4)[C@]12COC(=O)c1ccccc1)[C@H]3OC(=O)c1ccccc1 [FOKIENAGAROFURAN D],IC50,P388,0.036 µg/mL
same,IC50,HT-29,0.058 µg/mL
CO[C@H](C(=O)[C@@H](O)[C@@H](C)O)[C@@H]1Cc2cc3cc(O[C@H]4C[C@@H](O[C@@H]5C[C@@H](O)[C@H](O)[C@@H](C)O5)[C@H](O)[C@@H](C)O4)c(C)c(O)c3c(O)c2C(=O)[C@H]1O[C@H]1C[C@@H](O[C@@H]2C[C@@H](O)[C@@H](O[C@@H]3C[C@](C)(O)[C@H](O)[C@@H](C)O3)[C@@H](C)O2)[C@H](O)[C@@H](C)O1 [PLICAMYCIN],IC50,P388,0.06 µg/mL
same,IC50,HT-29,0.08 µg/mL

# From ChEMBL document CHEMBL1157333, “Cytotoxic dihydroagarofuranoid sesquiterpenes from the stem of Microtropis fokienensis” (J Nat Prod, 2006)
